Data set [1] concerns MG63.3 cells. Description: In vitro ds-SL-mCherry reporter expression. The format is cell-based, human. Conditions: 1μM rapamycin, 5 days in culture (Fig 4B).
In data set [2] the test system is MG63.3 cells. Description: Spontaneous. The class given is in vivo, human. Particulars: orthotopically injected MG63.3 cells, 5mg/kg daily IP (Fig 6D). The essentials: (§1)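 Cells were injected para-osseously into the proximal tibia: K7M2 into female BALB/c mice, human lines into female SCID-beige mice, 8-10 weeks old; MNNG at 1x10^6 cells. Mice received 5mg/kg IP rapamycin or vehicle daily, 5 days/week. Tumours were measured every 3-4 days and limbs amputated at 1.5-1.7 cm3. Survival ran from amputation, with metastasis confirmed at necropsy; Kaplan-Meier analysis, Gehan-Breslow-Wilcoxon test.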

Data set [3] relates to K7M2 cells. As to the kind of experiment: Spontaneous. The class given is in vivo, murine. Particulars: orthotopically injected K7M2 cells, 5mg/kg daily IP (Fig 6C). The essentials: as §1
The test system of data set [4] is K7M2 cells. Description: Ex vivo lung culture metastatic outgrowth, K7M2. The format is cell-based, murine. The essentials: (§2)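 Tumor cells were tail-vein injected, and lung sections were then cultured ex vivo. K7M2 cells were grown in female BALB/c mice and MG63.3 in female SCID-beige mice, 8-10 weeks old. Culture media held a final 0.1uM or 1uM rapamycin, or volume-matched DMSO, refreshed every 2 days. Eight sections were imaged per condition. Burden was total GFP+ area per section normalised to day 0.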

The next data set relates to MNNG cells. As to the kind of experiment: Spontaneous. The class given is in vivo, human. Particulars: orthotopically injected MNNG cells, 5mg/kg daily IP (Fig 6E). In outline: as §1
The subject of data set [5] is MG63.3 cells. Description: Ex vivo lung culture metastatic outgrowth, MG63.3. The class given is cell-based, human. The essentials:
as §2

Data set [6] is described as follows: Single rapamycin dose pharmacokinetic study, whole blood levels. The format is in vivo, mice. In outline:
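Naive female athymic nude mice, 8-10 weeks old, received a single 5mg/kg IP dose (n=3 per condition). Whole blood was sampled at 0, 1, 2, 6, 24 and 48 h and quantified by validated LC/MS/MS. Parameters were derived noncompartmentally: Cmax and trough read directly from the data, AUC by the log-linear trapezoidal method.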

Data set [7] concerns K7M2 cells. As to the kind of experiment: In vitro ds-SL-mCherry reporter expression. The format is cell-based, murine. Particulars: 1μM rapamycin, 5 days in culture (Fig 4A).
Data set [8] relates to phosphorylation of p70S6K (Thr389). Description: Immunoblot for phospho- and total p70S6K in MG63.3 cells. The format is cell-based, human. Particulars: concentrations as low as 0.1μM, 4 hours, immunoblot (Fig 3A).
The test system is the same in data set [9]. As to the kind of experiment: Immunoblot for phospho- and total p70S6K in K7M2 cells. The class given is cell-based, murine. Conditions: concentrations as low as 0.1μM, 4 hours, immunoblot (Fig 3A).

Each structure is given as a SMILES string.

For the compound `CO[C@H]1C[C@@H]2CC[C@@H](C)[C@@](O)(O2)C(=O)C(=O)N2CCCC[C@H]2C(=O)O[C@H]([C@H](C)C[C@@H]2CC[C@@H](O)[C@H](OC)C2)CC(=O)[C@H](C)/C=C(\C)[C@@H](O)[C@@H](OC)C(=O)[C@H](C)C[C@H](C)/C=C/C=C/C=C/1C` [rapamycin], the “effect on ds-SL-mCherry reporter expression in vitro” value with MG63.3 cells [1] and in the data set on K7M2 cells [7] was “no effect on reporter expression” throughout. The “survival of mice from time of limb amputation” value in the data set with MG63.3 cells [2], in the data set with K7M2 cells [3] and in the data set with MNNG cells was “significantly prolonged survival” each time. In addition, the “metastatic outgrowth in ex vivo lung culture” value in the data set with K7M2 cells [4] (K7M2, 0.1μM rapamycin (Fig 5B, 5C)) is “robustly inhibited metastatic outgrowth”; in the data set on K7M2 cells [4] (K7M2, 1μM rapamycin (Fig 5B, 5C)), “robustly inhibited metastatic outgrowth”; with MG63.3 cells [5] (MG63.3, 0.1μM rapamycin (Fig 5D, 5E)), “robustly inhibited metastatic outgrowth”; in the data set with MG63.3 cells [5] (MG63.3, 1μM rapamycin (Fig 5D, 5E)), “robustly inhibited metastatic outgrowth”. In addition, the AUC/dose equivalent value in data set [6] (mice, 5mg/kg IP, noncompartmental methods, predicted sufficient to inhibit p70S6K phosphorylation and exert anti-metastatic activities) was 3,555 [ng*hr/ml]/[mg/kg]. Also, the “whole blood concentration maintained” value in data set [6] (naïve mice, single IP dose of 5mg/kg, for 24hrs (Fig 3C)) is “above 0.1 μM”. Also, the “inhibition of phosphorylation of p70S6K” value in data set [8] and in [9] was “effectively inhibited phosphorylation of p70S6K” throughout.

The values are drawn from article PMC5161706 (Clinical cancer research : an official journal of the …, 2016).
